# Square brackets hold non-standard residues; d marks the D form. Peptide text beside a SMILES is read from it. * marks the point of attachment. Hyp = O=C(O)[C@@H]1C[C@@H](O)CN1; Aad = N[C@@H](CCCC(=O)O)C(=O)O; Cbz = O=C(OCc1ccccc1)*; PhAc = O=C(Cc1ccccc1)*; Boc = CC(C)(C)OC(=O)*; OBn = c1ccc(CO*)cc1; Bn = c1ccc(C*)cc1; OtBu = CC(C)(C)O*; tBu = CC(C)(C)*
# Legend:
# [1] = biological target: T1, MDR1 (P-glycoprotein, ABCB1) (Homo sapiens, UniProt P08183); assay: Inhibition of human MDR1 expressed in mouse NIH3T3 cells assessed as inhibition of drug efflux in at 10 uM by flow cytometry; type: cell-based; conditions: mouse NIH3T3 cells expressing human MDR1
# T1 sequence (P08183 whole entry): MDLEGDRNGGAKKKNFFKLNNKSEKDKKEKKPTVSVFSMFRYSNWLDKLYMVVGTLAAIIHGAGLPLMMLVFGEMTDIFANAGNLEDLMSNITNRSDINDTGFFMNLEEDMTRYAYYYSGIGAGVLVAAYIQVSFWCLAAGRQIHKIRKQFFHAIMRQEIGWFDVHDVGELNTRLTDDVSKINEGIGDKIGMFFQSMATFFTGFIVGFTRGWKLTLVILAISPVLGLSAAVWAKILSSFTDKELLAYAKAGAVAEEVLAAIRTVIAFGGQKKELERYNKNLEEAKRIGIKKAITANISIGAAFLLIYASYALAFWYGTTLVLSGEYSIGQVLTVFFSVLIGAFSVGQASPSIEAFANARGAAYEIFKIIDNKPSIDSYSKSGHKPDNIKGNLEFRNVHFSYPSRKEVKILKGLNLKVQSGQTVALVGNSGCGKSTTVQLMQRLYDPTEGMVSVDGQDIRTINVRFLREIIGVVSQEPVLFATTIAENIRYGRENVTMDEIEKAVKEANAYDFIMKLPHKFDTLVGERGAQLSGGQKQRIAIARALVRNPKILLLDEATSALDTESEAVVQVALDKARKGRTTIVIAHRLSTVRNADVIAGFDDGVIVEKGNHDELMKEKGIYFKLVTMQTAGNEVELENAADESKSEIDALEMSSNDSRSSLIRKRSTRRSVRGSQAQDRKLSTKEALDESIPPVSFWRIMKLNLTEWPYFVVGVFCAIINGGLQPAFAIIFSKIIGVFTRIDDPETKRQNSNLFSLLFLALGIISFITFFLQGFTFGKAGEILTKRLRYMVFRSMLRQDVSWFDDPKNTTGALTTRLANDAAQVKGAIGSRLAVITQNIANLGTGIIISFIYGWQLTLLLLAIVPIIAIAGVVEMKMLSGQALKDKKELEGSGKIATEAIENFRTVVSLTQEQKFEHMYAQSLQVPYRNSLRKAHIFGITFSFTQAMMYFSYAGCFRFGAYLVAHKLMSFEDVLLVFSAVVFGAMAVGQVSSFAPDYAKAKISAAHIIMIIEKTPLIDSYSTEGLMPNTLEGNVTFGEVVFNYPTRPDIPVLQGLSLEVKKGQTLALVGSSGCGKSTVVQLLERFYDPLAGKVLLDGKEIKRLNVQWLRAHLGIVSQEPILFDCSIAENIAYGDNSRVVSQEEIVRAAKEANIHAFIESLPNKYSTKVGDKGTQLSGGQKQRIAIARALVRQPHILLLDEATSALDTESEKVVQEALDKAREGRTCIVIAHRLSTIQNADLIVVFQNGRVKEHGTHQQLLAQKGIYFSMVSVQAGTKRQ
# [2] = biological target: T1, MDR1 (P-glycoprotein, ABCB1); assay: Inhibition of human MDR1 expressed in mouse NIH3T3 cells assessed as inhibition of drug efflux in at 2 uM by flow cytometry; type: cell-based; conditions: mouse NIH3T3 cells expressing human MDR1
# [3] = biological target: P-glycoprotein (ABCB1) (Homo sapiens, UniProt P08183); assay: Inhibition of p-glycoprotein expressed in human K562/R7 cells assessed as inhibition of drug efflux at 10 uM by flow cytometry; type: cell-based; conditions: K562/R7 cells expressing P-glycoprotein
# Sequence of P-glycoprotein (ABCB1) (P08183 whole entry): as above
# Procedure, shortened: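 K562/R7 cells (1×10⁶/mL RPMI 1640) were incubated for 1 h at 37 °C with 10 μM daunorubicin (final), with or without 10 μM compound. Cells were washed in ice-cold PBS, kept on ice, and retained fluorescence was read by flow cytometry. Cyclosporin A served as positive control. Duplicate experiments carried out twice.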
# [4] = biological target: MRP1 (multidrug resistance-associated protein 1) (Homo sapiens, UniProt P33527); assay: Inhibition of MRP1 expressed in BHK cells assessed as inhibition of drug efflux at 10 uM; type: cell-based; conditions: hamster, BHK cells expressing MRP1
# Procedure, shortened: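 BHK-21 cells expressing MRP1 were treated with compound at 10 μM in a flow-cytometric drug efflux inhibition assay. % inhibition of efflux was calculated as for the P-gp assay. Duplicates run twice.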
# [5] = biological target: T2, ATP-dependent translocase ABCB1 (Homo sapiens, UniProt P08183); assay: Inhibition of human MDR1 expressed in mouse NIH3T3 cells assessed as potentiation of daunorubicin-mediated cytotoxicity at 1 uM; type: cell-based; conditions: nih3t3, 1 µM
# T2 sequence (P08183 whole entry): as above
# Procedure, shortened: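 Control NIH3T3 and NIH3T3/P-gp cells were seeded at 2500 cells/well and settled for 24 h. They were then exposed for 72 h at 37 °C in 5% CO2 to increasing daunorubicin concentrations with 1 μM modulator. Survival was read by MTT, with 100% taken as cell number without anticancer drug.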
# [6] = Cytotoxicity against mouse NIH/3T3 cells assessed as effect on cell viability up to 1 uM after 72 hrs by MTT assay; type: cell-based; conditions: nih3t3, 72 h
# Procedure, shortened: (§1)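 Parental NIH3T3 or NIH3T3/P-gp (human MDR1-G185 transfected) cells were seeded at 2500 cells/well and allowed to attach for 24 h at 37 °C in 5% CO2. Compound was added at increasing concentrations in 1% DMSO and incubated for 72 h. Viability was read by MTT colorimetric assay. 100% survival was taken as cell number without compound.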
# [7] = biological target: T2, ATP-dependent translocase ABCB1; assay: Displacement of daunorubicin form H-site of human MDR1 expressed in mouse NIH3T3 cells at 0.11 to 1 uM by noncompetitive binding assay; type: cell-based; conditions: in the assay text read “Hoechst 33342” for “daunorubicin”
# Procedure, shortened: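 NIH3T3/P-gp and NIH3T3 cells (10⁵) were incubated with daunorubicin (5, 10, 15, 20 μM) or Hoechst 33342 (0–10 μM), with inhibitor at 0, 0.11, 0.22, 0.33 or 1 μM. Drug retained inside the cells after 1 h was measured by flow cytometry. Data were fitted to Michaelis–Menten to give Rmax and KM. KI came from Rmax⁰ = Rmax/(1+[I]/KI). Mean of two duplicate experiments.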
# [8] = Cytotoxicity against mouse NIH/3T3 cells assessed as decrease in cell viability at > 2 uM after 72 hrs by MTT assay; type: cell-based; conditions: nih3t3, 72 h; procedure, shortened: as §1
# [9] = Cytotoxicity against mouse NIH/3T3 cells expressing human MDR1 assessed as effect on cell viability up to 1 uM after 72 hrs by MTT assay; type: ADME, cell-based; conditions: nih3t3, 72 h; procedure, shortened: as §1
# [10] = Cytotoxicity against mouse NIH/3T3 cells expressing human MDR1 assessed as decrease in cell viability at > 2 uM after 72 hrs by MTT assay; type: ADME, cell-based; conditions: nih3t3, 72 h; procedure, shortened: as §1
# [11] = biological target: T2, ATP-dependent translocase ABCB1; assay: Displacement of daunorubicin form R-site of human MDR1 expressed in mouse NIH3T3 cells at 0.11 to 1 uM by noncompetitive binding assay
# [12] = biological target: T2, ATP-dependent translocase ABCB1; assay: Inhibition of human MDR1 expressed in mouse NIH3T3 cells assessed as inhibition of drug efflux by flow cytometry; type: cell-based
# [13] = biological target: T3, BCRP (ABCG2) (Homo sapiens, UniProt Q9UNQ0); assay: Inhibition of BCRP expressed in HEK293 cells assessed as inhibition of drug efflux at 10 uM by flow cytometry; type: cell-based; conditions: HEK293 cells expressing BCRP
# T3 sequence (Q9UNQ0 whole entry): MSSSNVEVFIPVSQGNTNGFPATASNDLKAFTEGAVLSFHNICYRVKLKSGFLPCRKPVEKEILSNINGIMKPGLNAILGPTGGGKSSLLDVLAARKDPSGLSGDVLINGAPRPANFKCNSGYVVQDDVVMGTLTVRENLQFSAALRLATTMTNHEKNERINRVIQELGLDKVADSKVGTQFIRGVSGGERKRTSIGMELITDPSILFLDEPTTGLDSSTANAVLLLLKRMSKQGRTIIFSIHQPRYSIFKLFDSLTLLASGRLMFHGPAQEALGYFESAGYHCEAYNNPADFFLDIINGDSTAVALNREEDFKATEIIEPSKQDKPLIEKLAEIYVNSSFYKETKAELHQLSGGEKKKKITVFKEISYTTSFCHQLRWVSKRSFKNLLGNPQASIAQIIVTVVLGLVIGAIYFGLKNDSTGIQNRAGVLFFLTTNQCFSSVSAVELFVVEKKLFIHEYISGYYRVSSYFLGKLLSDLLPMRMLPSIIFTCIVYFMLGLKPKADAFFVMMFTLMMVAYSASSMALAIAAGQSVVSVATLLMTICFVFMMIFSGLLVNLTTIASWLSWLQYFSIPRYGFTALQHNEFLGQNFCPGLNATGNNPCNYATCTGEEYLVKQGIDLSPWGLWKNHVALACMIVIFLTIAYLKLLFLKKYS
# Procedure, shortened: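 Human embryonic kidney 293 cells transfected with BCRP/ABCG2, tested with each compound at 10 μM. Intracellular fluorescent transported drug measured by flow cytometry. % efficacy = 100 × (FA − FBG)/(Fe − FBG): FA is transporter-expressing cells with drug, FBG is without drug (background), and Fe is control cells lacking the transporter. Mean of duplicate experiments carried out twice.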
smiles,measurement,setting,value
CC(C)(C)OC(=O)N[C@@H](CC(=O)OCc1ccccc1)C(=O)C[C@H](CCCCNC(=O)OCc1ccccc1)C(=O)OCc1ccccc1,inhibition at 10 µM,[1],35.7%
CC(C)(C)OC(=O)N[C@@H](CCOC(=O)Cc1ccccc1)C(=O)N[C@@H](CCCCNC(=O)OCc1ccccc1)C(=O)OC(C)(C)C,inhibition at 10 µM,[1],59.6%
CC(C)(C)OC(=O)N[C@@H](CCOC(=O)C1CCCCC1)C(=O)N[C@@H](CCCCNC(=O)OCc1ccccc1)C(=O)OC(C)(C)C,inhibition at 10 µM,[1],61.8%
CC(C)(C)OC(=O)N[C@@H](CCCOC(=O)C1CCCCC1)C(=O)N[C@@H](CCCCNC(=O)OCc1ccccc1)C(=O)OC(C)(C)C,inhibition at 10 µM,[1],82.3%
same,inhibition at 2 µM,[2],35.7%
same,inhibition at 10 µM,[3],80.4%
CC(C)(C)OC(=O)N[C@@H](CCOCc1ccccc1)C(=O)N[C@@H](CCCCNC(=O)OCc1ccccc1)C(=O)OC(C)(C)C,inhibition at 10 µM,[1],49.2%
CC(C)(C)OC(=O)N[C@H](CN[C@@H](CCCCNC(=O)OCc1ccccc1)C(=O)OC(C)(C)C)Cc1ccc(OC(C)(C)C)cc1,inhibition at 10 µM,[1],49.1%
CC(C)(C)OC(=O)[C@H](CCCCNC(=O)OCc1ccccc1)NC[C@@H]1C[C@@H](OCc2ccccc2)CN1C(=O)OC(C)(C)C,inhibition at 10 µM,[3],77.6%
same,inhibition at 10 µM,[4],9%
same,inhibition (INH),[5],Active
same,Activity,[6],Non-toxic
same,Activity,[7],Active
same,Activity,[8],Toxic
same,Activity,[9],Non-toxic
same,Activity,[10],Toxic
same,Activity,[11],Active
CC(C)(C)OC(=O)[C@H](CCCCNC(=O)OCc1ccccc1)NC(=O)[C@@H]1C[C@@H](OC(=O)C2CCCCC2)CN1C(=O)OC(C)(C)C,inhibition at 10 µM,[1],106%
same,IC50,[12],1680 nM
same,inhibition at 10 µM,[3],94.9%
same,inhibition at 10 µM,[13],11.2%
CC(C)(C)OC(=O)[C@H](CCCCNC(=O)OCc1ccccc1)NC(=O)[C@@H]1C[C@@H](OCC2CCCCC2)CN1C(=O)OC(C)(C)C,inhibition at 10 µM,[1],76.6%
same,inhibition at 2 µM,[2],82.2%
same,inhibition at 10 µM,[3],79.8%
O=C(CCC(=O)N[C@@H](CCC(=O)OCC1CCCCC1)C(=O)OCc1ccccc1)N[C@@H](CCC(=O)OCc1ccccc1)C(=O)OCc1ccccc1,inhibition at 10 µM,[1],29.3%
CC(C)(C)OC(=O)CNC(=O)[C@H](Cc1ccc(OC(C)(C)C)cc1)NC(=O)OC(C)(C)C,inhibition at 10 µM,[1],93.4%
same,inhibition at 2 µM,[2],38%
CC(C)(C)OC(=O)CC(C(=O)[C@H](Cc1ccc(OC(C)(C)C)cc1)NC(=O)OC(C)(C)C)S(=O)(=O)c1ccccc1 (stereo not given in full),inhibition at 10 µM,[1],106%
same,IC50,[12],1550 nM
CC(C)(C)OC(=O)CC(C(O)[C@H](Cc1ccc(OC(C)(C)C)cc1)NC(=O)OC(C)(C)C)S(=O)(=O)c1ccccc1 (stereo not given in full),inhibition at 10 µM,[1],104%
CC(C)(C)OC(=O)C/C=C/[C@H](Cc1ccc(OC(C)(C)C)cc1)NC(=O)OC(C)(C)C,inhibition at 10 µM,[1],71.2%
CC(C)(C)OC(=O)CCC[C@@H](Cc1ccc(OC(C)(C)C)cc1)NC(=O)OC(C)(C)C,inhibition at 10 µM,[1],78.7%
CC(C)(C)OC(=O)N[C@@H](Cc1ccc(OC(C)(C)C)cc1)C(=O)CS(=O)(=O)c1ccccc1,inhibition at 10 µM,[1],49.1%
CC(C)(C)OC(=O)N[C@@H](CC(=O)OCc1ccccc1)C(=O)CCC(=O)N[C@@H](CCCCNC(=O)OCc1ccccc1)C(=O)OC(C)(C)C,inhibition at 10 µM,[1],67.7%
CC(C)(C)OC(=O)N[C@@H](CCC(=O)OCc1ccccc1)C(=O)N[C@@H](CCCCNC(=O)OCc1ccccc1)C(=O)OC(C)(C)C (Boc-Glu(OBn)-Lys(Cbz)-OtBu),inhibition at 10 µM,[1],63.7%
CC(C)(C)OC(=O)CC[C@H](NC(=O)OC(C)(C)C)C(=O)N[C@@H](CCCCNC(=O)OCc1ccccc1)C(=O)OC(C)(C)C (Boc-Glu(OtBu)-Lys(Cbz)-OtBu),inhibition at 10 µM,[1],37.2%
CC(C)(C)OC(=O)N[C@@H](Cc1ccc(OC(C)(C)C)cc1)C(=O)N[C@@H](CCCCNC(=O)OCc1ccccc1)C(=O)OC(C)(C)C (Boc-Tyr(tBu)-Lys(Cbz)-OtBu),inhibition at 10 µM,[1],34%
CC(C)(C)OC(=O)N[C@@H](CCCC(=O)OCc1ccccc1)C(=O)N[C@@H](CCCCNC(=O)OCc1ccccc1)C(=O)OC(C)(C)C (Boc-[Aad](OBn)-Lys(Cbz)-OtBu),inhibition at 10 µM,[1],97.8%
same,inhibition at 2 µM,[2],37%
same,inhibition at 10 µM,[3],65.5%
CC(C)(C)OC(=O)[C@H](CCCCNC(=O)OCc1ccccc1)NC(=O)[C@@H]1C[C@@H](OCc2ccccc2)CN1C(=O)OC(C)(C)C (Boc-[Hyp](Bn)-Lys(Cbz)-OtBu),inhibition at 2 µM,[2],120%
same,inhibition at 10 µM,[3],83.5%
same,inhibition at 10 µM,[4],7%
CC(C)(C)OC(=O)[C@H](CCCCNC(=O)OCc1ccccc1)NC(=O)[C@@H]1C[C@@H](OC(=O)Cc2ccccc2)CN1C(=O)OC(C)(C)C (Boc-[Hyp](PhAc)-Lys(Cbz)-OtBu),inhibition at 10 µM,[1],68.2%
same,inhibition at 10 µM,[3],88.2%
same,inhibition at 10 µM,[13],10%
CC(C)(C)OC(=O)N[C@@H](CC(=O)OCc1ccccc1)C(=O)N[C@@H](CCCCNC(=O)OCc1ccccc1)C(=O)OC(C)(C)C [REVERSIN 121] (Boc-Asp(OBn)-Lys(Cbz)-OtBu),inhibition at 10 µM,[1],75.8%
same,IC50,[12],1410 nM
same,inhibition at 10 µM,[3],88%
O=C(CCC(=O)N[C@@H](CCC(=O)OCc1ccccc1)C(=O)OCc1ccccc1)N[C@@H](CCC(=O)OCc1ccccc1)C(=O)OCc1ccccc1 [REVERSIN 213],inhibition at 10 µM,[1],26.6%

# — ChEMBL document CHEMBL1250516, “Potent and fully noncompetitive peptidomimetic inhibitor of multidrug resistance P-glycoprotein” (J Med Chem, 2010)
